Measured values: ChEMBL document CHEMBL1145725, “Synthesis and antimicrobial activity of novel globomycin analogues” (2003)
Values after ≈ are worked out from the molar mass of the structure shown.

What follows are molecules tested on Enterobacter cloacae (assay: Antibacterial activity against Enterobacter cloacae SANK 72690). Details: not given.
Format: functional
In short: (§1)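 MIC by agar dilution on Nutrient Agar, following the NCCLS standard dilution method for aerobically growing bacteria.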

| MIC [µg/mL] | SMILES |
| --- | --- |
| > 100 | CCCCCC[C@H]1OC(=O)CNC(=O)[C@H]([C@H](C)O)NC(=O)[C@H](CO)NC(=O)[C@H]([C@H](C)CC)NC(=O)[C@H](CC(C)C)NC(=O)[C@@H]1C |
| 50 (≈ 76.2 µM) | CCCCCC[C@H]1OC(=O)CNC(=O)[C@H]([C@H](C)O)NC(=O)[C@H](CO)NC(=O)[C@H]([C@H](C)CC)NC(=O)[C@H](CC(C)C)N(C)C(=O)[C@@H]1C |

Each molecule was assayed on Escherichia coli (assay: Antibacterial activity against Escherichia coli SANK 70569 (NIHJ JC-2)). Details: not given.
Format: functional
In short: as §1

| MIC [µg/mL] | SMILES |
| --- | --- |
| > 100 | CCCCCC[C@H]1OC(=O)CNC(=O)[C@H]([C@H](C)O)NC(=O)[C@H](CO)NC(=O)[C@H]([C@H](C)CC)NC(=O)[C@H](CC(C)C)NC(=O)[C@@H]1C |
| 12.5 (≈ 19.1 µM) | CCCCCC[C@H]1OC(=O)CNC(=O)[C@H]([C@H](C)O)NC(=O)[C@H](CO)NC(=O)[C@H]([C@H](C)CC)NC(=O)[C@H](CC(C)C)N(C)C(=O)[C@@H]1C |

These molecules were tested on Salmonella enteritidis (assay: Antibacterial activity against Salmonella enteritidis SANK 72390). Details: Salmonella enterica.
Format: functional, Salmonella enterica subsp. enterica serovar Enteritidis
In short: as §1

| MIC [µg/mL] | SMILES |
| --- | --- |
| > 100 | CCCCCC[C@H]1OC(=O)CNC(=O)[C@H]([C@H](C)O)NC(=O)[C@H](CO)NC(=O)[C@H]([C@H](C)CC)NC(=O)[C@H](CC(C)C)NC(=O)[C@@H]1C |
| 25 (≈ 38.1 µM) | CCCCCC[C@H]1OC(=O)CNC(=O)[C@H]([C@H](C)O)NC(=O)[C@H](CO)NC(=O)[C@H]([C@H](C)CC)NC(=O)[C@H](CC(C)C)N(C)C(=O)[C@@H]1C |

Each molecule was assayed on Escherichia coli (assay: Antibacterial activity against Escherichia coli SANK 72290). Details: not given.
Format: functional
In short: as §1

| MIC [µg/mL] | SMILES |
| --- | --- |
| > 100 | CCCCCC[C@H]1OC(=O)CNC(=O)[C@H]([C@H](C)O)NC(=O)[C@H](CO)NC(=O)[C@H]([C@H](C)CC)NC(=O)[C@H](CC(C)C)NC(=O)[C@@H]1C |
| 12.5 (≈ 19.1 µM) | CCCCCC[C@H]1OC(=O)CNC(=O)[C@H]([C@H](C)O)NC(=O)[C@H](CO)NC(=O)[C@H]([C@H](C)CC)NC(=O)[C@H](CC(C)C)N(C)C(=O)[C@@H]1C |

What follows are molecules tested on Morganella morganii (assay: Antibacterial activity against Morganella morganii SANK 72990). Details: not given.
Format: functional
In short: as §1

| MIC [µg/mL] | SMILES |
| --- | --- |
| > 100 | CCCCCC[C@H]1OC(=O)CNC(=O)[C@H]([C@H](C)O)NC(=O)[C@H](CO)NC(=O)[C@H]([C@H](C)CC)NC(=O)[C@H](CC(C)C)NC(=O)[C@@H]1C |
| > 100 | CCCCCC[C@H]1OC(=O)CNC(=O)[C@H]([C@H](C)O)NC(=O)[C@H](CO)NC(=O)[C@H]([C@H](C)CC)NC(=O)[C@H](CC(C)C)N(C)C(=O)[C@@H]1C |

The molecules below were run on Serratia marcescens (assay: Antibacterial activity against Serratia marcescens SANK 72790). Details: not given.
Format: functional
In short: as §1

| MIC [µg/mL] | SMILES |
| --- | --- |
| > 100 | CCCCCC[C@H]1OC(=O)CNC(=O)[C@H]([C@H](C)O)NC(=O)[C@H](CO)NC(=O)[C@H]([C@H](C)CC)NC(=O)[C@H](CC(C)C)NC(=O)[C@@H]1C |
| 100 (≈ 152 µM) | CCCCCC[C@H]1OC(=O)CNC(=O)[C@H]([C@H](C)O)NC(=O)[C@H](CO)NC(=O)[C@H]([C@H](C)CC)NC(=O)[C@H](CC(C)C)N(C)C(=O)[C@@H]1C |

What follows are molecules tested on Staphylococcus aureus (assay: Antibacterial activity against Staphylococcus aureus SANK 71890 (MRSA)). Details: not given.
Format: functional
In short: as §1

| MIC [µg/mL] | SMILES |
| --- | --- |
| > 100 | CCCCCC[C@H]1OC(=O)CNC(=O)[C@H]([C@H](C)O)NC(=O)[C@H](CO)NC(=O)[C@H]([C@H](C)CC)NC(=O)[C@H](CC(C)C)N(C)C(=O)[C@@H]1C |

Each molecule was assayed on Enterococcus faecalis (assay: Antibacterial activity against Enterococcus faecalis SANK 71990). Details: not given.
Format: functional
In short: as §1

| MIC [µg/mL] | SMILES |
| --- | --- |
| > 100 | CCCCCC[C@H]1OC(=O)CNC(=O)[C@H]([C@H](C)O)NC(=O)[C@H](CO)NC(=O)[C@H]([C@H](C)CC)NC(=O)[C@H](CC(C)C)N(C)C(=O)[C@@H]1C |

These molecules were tested on Staphylococcus aureus (assay: Antibacterial activity against Staphylococcus aureus SANK 70668). Details: not given.
Format: functional
In short: as §1

| MIC [µg/mL] | SMILES |
| --- | --- |
| > 100 | CCCCCC[C@H]1OC(=O)CNC(=O)[C@H]([C@H](C)O)NC(=O)[C@H](CO)NC(=O)[C@H]([C@H](C)CC)NC(=O)[C@H](CC(C)C)N(C)C(=O)[C@@H]1C |

Each molecule was assayed on Proteus vulgaris (assay: Antibacterial activity against Proteus vulgaris SANK 72890). Details: not given.
Format: functional
In short: as §1

| MIC [µg/mL] | SMILES |
| --- | --- |
| > 100 | CCCCCC[C@H]1OC(=O)CNC(=O)[C@H]([C@H](C)O)NC(=O)[C@H](CO)NC(=O)[C@H]([C@H](C)CC)NC(=O)[C@H](CC(C)C)NC(=O)[C@@H]1C |
| > 100 | CCCCCC[C@H]1OC(=O)CNC(=O)[C@H]([C@H](C)O)NC(=O)[C@H](CO)NC(=O)[C@H]([C@H](C)CC)NC(=O)[C@H](CC(C)C)N(C)C(=O)[C@@H]1C |

The molecules below were run on Staphylococcus aureus (assay: Antibacterial activity against Staphylococcus aureus SANK 71790). Details: not given.
Format: functional
In short: as §1

| MIC [µg/mL] | SMILES |
| --- | --- |
| > 100 | CCCCCC[C@H]1OC(=O)CNC(=O)[C@H]([C@H](C)O)NC(=O)[C@H](CO)NC(=O)[C@H]([C@H](C)CC)NC(=O)[C@H](CC(C)C)N(C)C(=O)[C@@H]1C |

These molecules were tested on Klebsiella pneumoniae (assay: Antibacterial activity against Klebsiella pneumoniae SANK 72490). Details: not given.
Format: functional
In short: as §1

| MIC [µg/mL] | SMILES |
| --- | --- |
| > 100 | CCCCCC[C@H]1OC(=O)CNC(=O)[C@H]([C@H](C)O)NC(=O)[C@H](CO)NC(=O)[C@H]([C@H](C)CC)NC(=O)[C@H](CC(C)C)NC(=O)[C@@H]1C |
| 25 (≈ 38.1 µM) | CCCCCC[C@H]1OC(=O)CNC(=O)[C@H]([C@H](C)O)NC(=O)[C@H](CO)NC(=O)[C@H]([C@H](C)CC)NC(=O)[C@H](CC(C)C)N(C)C(=O)[C@@H]1C |

Each molecule was assayed on Enterobacter cloacae (assay: Antibacterial activity against Enterobacter cloacae 846). Details: not given.
Format: functional
In short: as §1

| MIC [µg/mL] | SMILES |
| --- | --- |
| 100 (≈ 156 µM) | CCCCCC[C@H]1OC(=O)CNC(=O)[C@H]([C@H](C)O)NC(=O)[C@H](CO)NC(=O)[C@H]([C@H](C)CC)NC(=O)[C@H](CC(C)C)NC(=O)[C@@H]1C |
| 6.25 (≈ 9.53 µM) | CCCCCC[C@H]1OC(=O)CNC(=O)[C@H]([C@H](C)O)NC(=O)[C@H](CO)NC(=O)[C@H]([C@H](C)CC)NC(=O)[C@H](CC(C)C)N(C)C(=O)[C@@H]1C |

Each molecule was assayed on Pseudomonas aeruginosa (assay: Antibacterial activity against Pseudomonas aeruginosa SANK 73190). Details: not given.
Format: functional
In short: as §1

| MIC [µg/mL] | SMILES |
| --- | --- |
| > 100 | CCCCCC[C@H]1OC(=O)CNC(=O)[C@H]([C@H](C)O)NC(=O)[C@H](CO)NC(=O)[C@H]([C@H](C)CC)NC(=O)[C@H](CC(C)C)NC(=O)[C@@H]1C |
| > 100 | CCCCCC[C@H]1OC(=O)CNC(=O)[C@H]([C@H](C)O)NC(=O)[C@H](CO)NC(=O)[C@H]([C@H](C)CC)NC(=O)[C@H](CC(C)C)N(C)C(=O)[C@@H]1C |

These molecules were tested on Pseudomonas aeruginosa (assay: Antibacterial activity against Pseudomonas aeruginosa SANK 3719). Details: not given.
Format: functional
In short: as §1

| MIC [µg/mL] | SMILES |
| --- | --- |
| > 100 | CCCCCC[C@H]1OC(=O)CNC(=O)[C@H]([C@H](C)O)NC(=O)[C@H](CO)NC(=O)[C@H]([C@H](C)CC)NC(=O)[C@H](CC(C)C)NC(=O)[C@@H]1C |
| > 100 | CCCCCC[C@H]1OC(=O)CNC(=O)[C@H]([C@H](C)O)NC(=O)[C@H](CO)NC(=O)[C@H]([C@H](C)CC)NC(=O)[C@H](CC(C)C)N(C)C(=O)[C@@H]1C |

The molecules below were run on Pseudomonas aeruginosa (assay: Antibacterial activity against Pseudomonas aeruginosa SANK 73090). Details: not given.
Format: functional
In short: as §1

| MIC [µg/mL] | SMILES |
| --- | --- |
| > 100 | CCCCCC[C@H]1OC(=O)CNC(=O)[C@H]([C@H](C)O)NC(=O)[C@H](CO)NC(=O)[C@H]([C@H](C)CC)NC(=O)[C@H](CC(C)C)NC(=O)[C@@H]1C |
| > 100 | CCCCCC[C@H]1OC(=O)CNC(=O)[C@H]([C@H](C)O)NC(=O)[C@H](CO)NC(=O)[C@H]([C@H](C)CC)NC(=O)[C@H](CC(C)C)N(C)C(=O)[C@@H]1C |
